Results on five molecules are retold here after ChEMBL document CHEMBL3734702, “Design of Specific Serine Protease Inhibitors Based on a Versatile Peptide Scaffold: Conversion of a Urokinase Inhibitor to a Plasma Kallikrein Inhibitor” (J Med Chem, 2015).

Where a SMILES comes first, the peptide text is derived from it. Bridges are numbered along the chain shown (N, C = ends). [ ]: non-standard residue; d: D form. Ala(1-amidino-4-piperidyl) = N=C(N)N1CCC(C[C@H](N)C(=O)O)CC1

In assay [1] the target is T1, Suppressor of tumorigenicity 14 protein (Homo sapiens, UniProt Q9Y5Y6).
T1 sequence (Q9Y5Y6 whole entry): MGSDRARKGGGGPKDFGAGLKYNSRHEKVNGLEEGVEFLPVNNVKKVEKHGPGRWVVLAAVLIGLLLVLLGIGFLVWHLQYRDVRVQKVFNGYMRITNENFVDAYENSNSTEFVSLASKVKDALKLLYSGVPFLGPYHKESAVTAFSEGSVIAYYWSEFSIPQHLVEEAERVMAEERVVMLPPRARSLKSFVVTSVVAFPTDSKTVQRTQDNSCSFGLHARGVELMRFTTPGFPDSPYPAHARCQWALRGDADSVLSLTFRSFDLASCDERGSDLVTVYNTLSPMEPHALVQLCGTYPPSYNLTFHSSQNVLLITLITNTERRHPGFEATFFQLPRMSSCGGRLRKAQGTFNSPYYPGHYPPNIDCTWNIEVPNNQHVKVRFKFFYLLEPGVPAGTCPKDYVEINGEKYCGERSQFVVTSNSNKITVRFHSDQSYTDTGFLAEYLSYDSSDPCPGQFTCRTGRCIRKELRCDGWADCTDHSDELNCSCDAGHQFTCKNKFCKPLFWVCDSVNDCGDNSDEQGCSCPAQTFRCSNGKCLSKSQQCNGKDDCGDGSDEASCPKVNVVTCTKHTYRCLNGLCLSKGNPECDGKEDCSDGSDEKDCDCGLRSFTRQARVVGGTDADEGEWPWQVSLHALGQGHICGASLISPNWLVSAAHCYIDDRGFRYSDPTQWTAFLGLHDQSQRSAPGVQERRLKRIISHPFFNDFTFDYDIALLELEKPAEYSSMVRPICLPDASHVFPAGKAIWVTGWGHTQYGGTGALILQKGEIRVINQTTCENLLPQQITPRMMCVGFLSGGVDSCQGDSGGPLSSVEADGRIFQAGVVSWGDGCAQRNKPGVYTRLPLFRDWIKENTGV
In words: Inhibition of human matriptase after 15 mins using H-D-Ile-Pro-Arg-p-nitroanilide as substrate.

The target of assay [2] is Prothrombin (Homo sapiens, UniProt P00734). In words: Inhibition of human thrombin after 15 mins using H-D-Ile-Pro-Arg-p-nitroanilide as substrate. The method in brief: (§1)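 Chromogenic substrate was added at about its KM; for KLK1 this was S-2251. Initial velocities were monitored at 405 nm.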
Assay [3] has as its target Tissue-type plasminogen activator (Homo sapiens, UniProt P00750). The assay can be described thus: Inhibition of human tPAn after 15 mins using H-D-Ile-Pro-Arg-p-nitroanilide as substrate. The procedure, abridged:
as §1

For assay [4], the target named is Tissue-type plasminogen activator (Mus musculus, UniProt P11214). In words: Inhibition of mouse tPA after 15 mins using Z-D-Arg-Gly-Arg-p-nitroanilide as substrate. The method in brief:
as §1

For assay [5], the target named is Prothrombin (Mus musculus, UniProt P19221). In words: Inhibition of mouse thrombin after 15 mins using H-D-Ile-Pro-Arg-p-nitroanilide as substrate. The procedure, abridged: as §1
Assay [6] concerns the target Vitamin K-dependent protein C (Homo sapiens, UniProt P04070). The assay can be described thus: Inhibition of human activated protein C after 15 mins using H-D-Ile-Pro-Arg-p-nitroanilide as substrate. The procedure, abridged:
as §1

Assay [7] concerns the target T2, Urokinase-type plasminogen activator (Homo sapiens, UniProt P00749). In words: Binding affinity to human uPA.
The target in assay [8] is Urokinase-type plasminogen activator (Mus musculus) (UniProt P06869). In words: Binding affinity to mouse uPA.
Assay [9] deals with Kallikrein-1 (Homo sapiens, UniProt P06870). The assay can be described thus: Inhibition of human KLK1 after 15 mins using Val-Leu-Lys-p-nitroanilide as substrate. The procedure, abridged:
as §1

Assay [10] has as its target Plasma kallikrein (Mus musculus, UniProt P26262). The assay can be described thus: Inhibition of mouse plasma kallikrein for 15 mins using H-D-Pro-Phe-Arg-p-nitroanilide as substrate. In kind it is cell-free. The procedure, abridged: as §1
In assay [11] the target is Plasminogen (Mus musculus, UniProt P20918). In words: Inhibition of mouse plasmin after 15 mins using H-D-Ile-Pro-Arg-p-nitroanilide as substrate. The method in brief:
as §1

The target of assay [12] is T2, Urokinase-type plasminogen activator. The assay can be described thus: Inhibition of human uPA for 15 mins using pyro-Glu-Gly-Arg-p-nitroanilide as substrate.
Assay [13] addresses Plasminogen (Homo sapiens, UniProt P00747). The assay can be described thus: Inhibition of human plasmin after 15 mins using H-D-Ile-Pro-Arg-p-nitroanilide as substrate. The procedure, abridged:
as §1

Assay [14] concerns the target Coagulation factor XI (Homo sapiens, UniProt P03951). The assay can be described thus: Inhibition of human coagulation factor 11a after 15 mins.
The target in assay [15] is T3, Serine protease 1 (Bos taurus, UniProt P00760).
T3 sequence (P00760 whole entry): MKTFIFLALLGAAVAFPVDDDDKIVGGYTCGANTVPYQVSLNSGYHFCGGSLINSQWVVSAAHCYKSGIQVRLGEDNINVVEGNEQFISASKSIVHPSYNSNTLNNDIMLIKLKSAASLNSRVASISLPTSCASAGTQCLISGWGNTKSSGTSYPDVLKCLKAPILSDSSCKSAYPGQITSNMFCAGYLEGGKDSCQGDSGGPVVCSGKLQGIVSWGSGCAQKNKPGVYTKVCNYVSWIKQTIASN
The assay can be described thus: Inhibition of bovine beta-trypsin after 15 mins using Bz-Ile-Glu(g-OR)-Gly-Arg-p-nitroanilide as substrate. The procedure, abridged:
as §1

The target in assay [16] is Urokinase-type plasminogen activator (Mus musculus, UniProt P06869). In words: Inhibition of mouse uPA for 15 mins using pyro-Glu-Gly-Arg-p-nitroanilide as substrate.
The target of assay [17] is Plasma kallikrein (Homo sapiens, UniProt P03952). In words: Inhibition of human plasma kallikrein for 15 mins using H-D-Pro-Phe-Arg-p-nitroanilide as substrate. The assay is classed as cell-free.
Sequence of Plasma kallikrein (Homo sapiens, UniProt P03952) (P03952 20-390 limits assumed): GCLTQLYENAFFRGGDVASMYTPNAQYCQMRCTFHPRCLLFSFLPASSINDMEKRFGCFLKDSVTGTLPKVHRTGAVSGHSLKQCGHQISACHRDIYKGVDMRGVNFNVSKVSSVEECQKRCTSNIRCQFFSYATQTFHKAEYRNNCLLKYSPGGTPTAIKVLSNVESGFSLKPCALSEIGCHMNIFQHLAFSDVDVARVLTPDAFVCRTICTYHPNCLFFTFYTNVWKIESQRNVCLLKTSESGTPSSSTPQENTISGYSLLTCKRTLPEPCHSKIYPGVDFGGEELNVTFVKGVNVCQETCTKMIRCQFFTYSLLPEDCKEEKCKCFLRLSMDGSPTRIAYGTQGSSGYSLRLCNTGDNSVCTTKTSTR
Sequence of Plasma kallikrein (Homo sapiens, UniProt P03952) (P03952 391-638 limits assumed): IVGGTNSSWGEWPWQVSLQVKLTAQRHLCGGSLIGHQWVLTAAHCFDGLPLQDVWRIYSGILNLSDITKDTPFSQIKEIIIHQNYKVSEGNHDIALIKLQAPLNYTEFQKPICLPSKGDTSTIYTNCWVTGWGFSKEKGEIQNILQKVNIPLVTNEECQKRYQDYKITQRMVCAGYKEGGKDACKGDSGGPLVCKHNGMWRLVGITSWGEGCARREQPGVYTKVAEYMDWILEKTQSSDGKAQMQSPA

Sequence of Vitamin K-dependent protein C (P04070 43-197 limits assumed): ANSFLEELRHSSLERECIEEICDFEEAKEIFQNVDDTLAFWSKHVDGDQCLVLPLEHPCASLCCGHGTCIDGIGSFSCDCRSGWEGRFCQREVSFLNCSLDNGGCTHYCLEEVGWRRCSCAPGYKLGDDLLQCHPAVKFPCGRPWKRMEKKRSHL
Sequence of Vitamin K-dependent protein C (P04070 212-461 limits assumed): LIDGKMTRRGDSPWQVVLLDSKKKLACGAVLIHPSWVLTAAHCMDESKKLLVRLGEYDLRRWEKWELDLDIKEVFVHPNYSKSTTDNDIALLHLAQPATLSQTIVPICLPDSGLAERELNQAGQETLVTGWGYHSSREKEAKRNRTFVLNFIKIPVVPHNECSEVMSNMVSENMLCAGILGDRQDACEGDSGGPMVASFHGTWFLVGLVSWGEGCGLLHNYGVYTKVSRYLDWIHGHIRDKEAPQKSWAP
Sequence of Tissue-type plasminogen activator (Mus musculus, UniProt P11214) (P11214 whole entry): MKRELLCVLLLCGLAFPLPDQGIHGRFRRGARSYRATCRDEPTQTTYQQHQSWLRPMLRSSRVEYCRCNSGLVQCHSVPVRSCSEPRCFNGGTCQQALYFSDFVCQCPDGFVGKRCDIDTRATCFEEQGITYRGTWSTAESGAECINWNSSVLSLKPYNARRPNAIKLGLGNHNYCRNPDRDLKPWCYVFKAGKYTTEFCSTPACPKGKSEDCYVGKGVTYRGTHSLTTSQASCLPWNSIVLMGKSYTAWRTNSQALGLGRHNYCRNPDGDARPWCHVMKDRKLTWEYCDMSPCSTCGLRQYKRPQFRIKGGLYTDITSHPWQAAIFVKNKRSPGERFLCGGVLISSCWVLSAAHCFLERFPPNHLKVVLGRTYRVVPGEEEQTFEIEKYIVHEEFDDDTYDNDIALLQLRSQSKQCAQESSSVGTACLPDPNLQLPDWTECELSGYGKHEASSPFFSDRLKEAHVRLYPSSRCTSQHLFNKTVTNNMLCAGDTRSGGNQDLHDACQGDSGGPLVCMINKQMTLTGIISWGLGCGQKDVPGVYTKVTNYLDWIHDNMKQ
Sequence of Tissue-type plasminogen activator (Homo sapiens, UniProt P00750) (P00750 whole entry): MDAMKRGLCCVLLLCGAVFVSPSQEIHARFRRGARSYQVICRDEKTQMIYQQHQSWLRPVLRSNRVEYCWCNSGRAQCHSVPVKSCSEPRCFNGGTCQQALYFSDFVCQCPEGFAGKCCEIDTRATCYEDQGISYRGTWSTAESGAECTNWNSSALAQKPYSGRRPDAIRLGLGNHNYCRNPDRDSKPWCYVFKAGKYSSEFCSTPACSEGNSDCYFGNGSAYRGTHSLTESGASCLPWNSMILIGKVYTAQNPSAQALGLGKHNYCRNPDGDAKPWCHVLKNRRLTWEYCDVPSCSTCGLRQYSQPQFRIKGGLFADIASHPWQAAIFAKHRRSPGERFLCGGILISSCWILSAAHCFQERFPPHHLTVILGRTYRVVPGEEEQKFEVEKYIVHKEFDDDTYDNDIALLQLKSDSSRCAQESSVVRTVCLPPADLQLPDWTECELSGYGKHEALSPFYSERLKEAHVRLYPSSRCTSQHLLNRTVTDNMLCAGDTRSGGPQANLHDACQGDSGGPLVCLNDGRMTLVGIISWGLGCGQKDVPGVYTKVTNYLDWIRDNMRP
Sequence of Urokinase-type plasminogen activator (Mus musculus, UniProt P06869) (P06869 21-178 limits assumed): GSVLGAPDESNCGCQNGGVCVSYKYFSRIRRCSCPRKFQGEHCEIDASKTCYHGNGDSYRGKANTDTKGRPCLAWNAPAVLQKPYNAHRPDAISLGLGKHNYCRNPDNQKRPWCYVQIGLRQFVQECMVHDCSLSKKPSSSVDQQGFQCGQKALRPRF
Sequence of Urokinase-type plasminogen activator (Mus musculus, UniProt P06869) (P06869 180-433 limits assumed): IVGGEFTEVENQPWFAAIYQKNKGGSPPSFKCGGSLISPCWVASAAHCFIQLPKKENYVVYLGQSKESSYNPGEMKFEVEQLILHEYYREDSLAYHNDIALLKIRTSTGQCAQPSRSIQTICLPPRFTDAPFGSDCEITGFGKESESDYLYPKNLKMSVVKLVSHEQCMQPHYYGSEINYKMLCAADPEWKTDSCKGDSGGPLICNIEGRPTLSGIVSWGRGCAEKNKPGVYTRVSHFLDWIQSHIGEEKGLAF
Sequence of Urokinase-type plasminogen activator (Mus musculus) (P06869 21-178 limits assumed): as the sequence (P06869 21-178 limits assumed) above
Sequence of Urokinase-type plasminogen activator (Mus musculus) (P06869 180-433 limits assumed): as the sequence (P06869 180-433 limits assumed) above
Sequence of Plasminogen (Homo sapiens, UniProt P00747) (P00747 97-580 limits assumed): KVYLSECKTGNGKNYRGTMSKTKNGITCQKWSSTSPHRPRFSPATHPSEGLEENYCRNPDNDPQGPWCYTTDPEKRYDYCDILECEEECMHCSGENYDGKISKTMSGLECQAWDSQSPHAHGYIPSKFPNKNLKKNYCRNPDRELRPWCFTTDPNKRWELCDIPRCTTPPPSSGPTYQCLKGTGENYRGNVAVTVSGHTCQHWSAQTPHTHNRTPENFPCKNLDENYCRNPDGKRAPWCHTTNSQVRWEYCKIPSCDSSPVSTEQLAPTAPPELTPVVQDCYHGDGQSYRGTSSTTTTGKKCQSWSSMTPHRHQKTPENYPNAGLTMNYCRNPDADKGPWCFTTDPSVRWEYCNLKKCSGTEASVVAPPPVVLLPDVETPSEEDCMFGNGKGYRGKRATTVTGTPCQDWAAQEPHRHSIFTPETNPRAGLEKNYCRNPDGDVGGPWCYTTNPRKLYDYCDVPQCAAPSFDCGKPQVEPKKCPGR
Sequence of Plasminogen (Homo sapiens, UniProt P00747) (P00747 581-810 limits assumed): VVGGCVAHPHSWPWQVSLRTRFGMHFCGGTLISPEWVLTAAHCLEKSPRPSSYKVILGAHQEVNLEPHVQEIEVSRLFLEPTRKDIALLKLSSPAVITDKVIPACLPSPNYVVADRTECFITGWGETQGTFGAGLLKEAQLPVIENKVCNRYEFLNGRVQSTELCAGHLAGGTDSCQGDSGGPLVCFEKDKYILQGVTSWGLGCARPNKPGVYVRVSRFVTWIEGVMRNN
Sequence of Plasma kallikrein (Mus musculus, UniProt P26262) (P26262 20-390 limits assumed): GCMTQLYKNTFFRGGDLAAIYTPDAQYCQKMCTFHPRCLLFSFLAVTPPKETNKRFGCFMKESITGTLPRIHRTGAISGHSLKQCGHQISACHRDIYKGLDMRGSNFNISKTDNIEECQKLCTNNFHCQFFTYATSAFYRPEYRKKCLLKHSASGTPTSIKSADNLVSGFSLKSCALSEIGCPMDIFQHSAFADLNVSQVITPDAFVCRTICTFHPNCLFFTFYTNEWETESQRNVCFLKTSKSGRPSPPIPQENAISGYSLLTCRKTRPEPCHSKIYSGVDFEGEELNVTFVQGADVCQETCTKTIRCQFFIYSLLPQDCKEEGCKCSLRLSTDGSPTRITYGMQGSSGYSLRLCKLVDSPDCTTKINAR
Sequence of Plasma kallikrein (Mus musculus, UniProt P26262) (P26262 391-638 limits assumed): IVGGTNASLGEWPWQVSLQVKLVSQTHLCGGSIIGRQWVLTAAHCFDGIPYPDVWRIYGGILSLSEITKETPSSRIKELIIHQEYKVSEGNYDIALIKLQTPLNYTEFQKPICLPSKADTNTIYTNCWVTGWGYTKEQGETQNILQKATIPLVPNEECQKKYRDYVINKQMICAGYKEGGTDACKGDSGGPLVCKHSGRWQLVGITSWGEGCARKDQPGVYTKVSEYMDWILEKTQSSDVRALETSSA
Sequence of Kallikrein-1 (P06870 whole entry): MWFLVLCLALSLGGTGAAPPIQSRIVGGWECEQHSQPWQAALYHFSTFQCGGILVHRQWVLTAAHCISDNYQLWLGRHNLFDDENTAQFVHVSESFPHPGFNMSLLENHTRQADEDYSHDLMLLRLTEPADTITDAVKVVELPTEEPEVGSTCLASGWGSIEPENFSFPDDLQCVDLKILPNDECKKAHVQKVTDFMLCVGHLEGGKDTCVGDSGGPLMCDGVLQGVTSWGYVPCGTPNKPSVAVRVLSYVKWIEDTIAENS

As a reminder, the Ki is a measure of affinity in units of concentration, obtained from inhibition or displacement. A low value points to higher affinity. `CC(C)C[C@@H]1NC(=O)[C@H](C)NC(=O)[C@H](CC2CCN(C(=N)N)CC2)NC(=O)[C@H](Cc2ccccc2)NC(=O)[C@H](CCCNC(=N)N)NC(=O)[C@H](C)NC(=O)[C@@H]2CCCN2C(=O)[C@@H](N)CSSC[C@@H](C(=O)O)NC(=O)[C@H](Cc2ccccc2)NC1=O` (H-CPARF[Ala(1-amidino-4-piperidyl)]ALFC-OH; disulfide 1-10): the Ki in assay [1], in [2], in assay [3], in assay [4], in [5] and in [6] was over 1000 µM in each case.

Turning to `CC(C)C[C@@H]1NC(=O)[C@H](C)NC(=O)[C@H](CC2CCN(C(=N)N)CC2)NC(=O)[C@H](Cc2ccccc2)NC(=O)[C@H](CCCNC(=N)N)NC(=O)[C@H](C)NC(=O)[C@@H]2CCCN2C(=O)[C@@H](N)CSSC[C@@H](C(=O)O)NC(=O)[C@H](Cc2c[nH]c3ccccc23)NC1=O` (H-CPARF[Ala(1-amidino-4-piperidyl)]ALWC-OH; disulfide 1-10), the Ki in assay [1], in assay [2], in assay [3], in assay [4], in [5] and in assay [6] was over 1000 µM in each case.

Consider `CC(C)C[C@@H]1NC(=O)[C@H](Cc2ccc(O)cc2)NC(=O)[C@H](CCCNC(=N)N)NC(=O)[C@H](CO)NC(=O)[C@H](Cc2ccc(O)cc2)NC(=O)[C@H](C)NC(=O)[C@@H]2CCCN2C(=O)[C@@H](N)CSSC[C@@H](C(=O)O)NC(=O)[C@H](CC(=O)O)NC1=O` (H-CPAYSRYLDC-OH; disulfide 1-10), for which the Activity in assay [7] amounted to 530 nM; in [8], 2 nM. Further, the Ki in [1], in assay [2], in assay [3], in assay [4], in [5] and in [6] was over 1000 µM each time.

As for `CC(C)C[C@@H]1NC(=O)[C@H](Cc2ccc(O)cc2)NC(=O)[C@H](CC2CCN(C(=N)N)CC2)NC(=O)[C@H](CO)NC(=O)[C@H](Cc2ccc(O)cc2)NC(=O)[C@H](C)NC(=O)[C@@H]2CCCN2C(=O)[C@@H](N)CSSC[C@@H](C(=O)O)NC(=O)[C@H](CC(=O)O)NC1=O` (H-CPAYS[Ala(1-amidino-4-piperidyl)]YLDC-OH; disulfide 1-10), the Ki in assay [1], in [2], in assay [3], in [4], in assay [5] and in assay [6] was over 1000 µM throughout.

On to `CC(C)C[C@@H]1NC(=O)[C@H](C)NC(=O)[C@H](CC2CCN(C(=N)N)CC2)NC(=O)[C@H](Cc2ccccc2)NC(=O)[C@H](CCCNC(=N)N)NC(=O)[C@H](CCCCN)NC(=O)[C@@H]2CCCN2C(=O)[C@@H](N)CSSC[C@@H](C(=O)O)NC(=O)[C@H](Cc2ccccc2)NC1=O` (H-CPKRF[Ala(1-amidino-4-piperidyl)]ALFC-OH; disulfide 1-10), for which the Ki in assay [9] is 0.384 µM; in [10], 0.043 µM; in assay [11], 3.42 µM; in assay [12], over 1000 µM; in [1], over 1000 µM; in assay [13], 12.5 µM. The Ki is 12.1 µM in assay [14]; over 1000 µM in assay [2]; over 1000 µM in [3]; over 1000 µM in [4]; over 1000 µM in assay [5]; 14.1 µM in assay [15]. In addition, the Ki was over 1000 µM in assay [16], 0.022 µM in [17] and over 1000 µM in assay [6].
